Measured values: ChEMBL document CHEMBL5335836, “Discovery of a new pyrido[2,3-d]pyridazine-2,8-dione derivative as a potential anti-inflammatory agent through COX-1/COX-2 dual inhibition” (RSC Med Chem, 2024)

Assays:
[1] = tested on: Mus musculus; assay: Anti-inflammatory activity against croton oil induced ear edema Swiss mouse model assessed as edema inhibition at 1.25 mg per ear, TOP measured after 6 hrs relative to control; assay type: functional
Method in brief: (§1)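 Male Swiss mice (20–30 g), n=7/group. Croton oil (200 µg/ear in 70% acetone) applied to the inner left ear, with vehicle alone on the right ear. Treatments in 20 µL 70% acetone were then applied topically to the left ear at 0.625 or 1.25 mg/ear, or 1 mg/ear for the reference drug. After 6 h, 6.0 mm ear disks were weighed and % edema inhibition calculated.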

[2] = tested on: Mus musculus; assay: Anti-inflammatory activity against croton oil induced ear edema Swiss mouse model assessed as edema inhibition at 1.00 mg per ear, TOP measured after 6 hrs relative to control; assay type: functional; method in brief: as §1
[3] = tested on: Mus musculus; assay: Anti-inflammatory activity against croton oil induced ear edema Swiss mouse model assessed as edema inhibition at 0.625 mg per ear, TOP measured after 6 hrs relative to control; assay type: functional; method in brief: as §1
[4] = Cytotoxicity against mouse L929 cells assessed as reduction in cell viability incubated for 72 hrs by MTT assay; assay type: toxicity, cell-based
Method in brief: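 Fibroblasts (CCL-1) were seeded at 2.5 × 10^5 cells/mL in DMEM + 10% FBS and grown 24 h at 37 °C, 5% CO2 to confluence. They were exposed to 100–1000 µM compound for 72 h, then given MTT (2 mg/mL) for 4 h. Formazan was dissolved in DMSO and read at 492 nm. Viability relative to control gave CC50.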

[5] = biological target: T1, Prostaglandin G/H synthase 2 (Homo sapiens) (UniProt P35354); assay: Inhibition of human recombinant COX-2 at 1.95 uM by microplate reader analysis relative to control
T1 sequence (whole entry): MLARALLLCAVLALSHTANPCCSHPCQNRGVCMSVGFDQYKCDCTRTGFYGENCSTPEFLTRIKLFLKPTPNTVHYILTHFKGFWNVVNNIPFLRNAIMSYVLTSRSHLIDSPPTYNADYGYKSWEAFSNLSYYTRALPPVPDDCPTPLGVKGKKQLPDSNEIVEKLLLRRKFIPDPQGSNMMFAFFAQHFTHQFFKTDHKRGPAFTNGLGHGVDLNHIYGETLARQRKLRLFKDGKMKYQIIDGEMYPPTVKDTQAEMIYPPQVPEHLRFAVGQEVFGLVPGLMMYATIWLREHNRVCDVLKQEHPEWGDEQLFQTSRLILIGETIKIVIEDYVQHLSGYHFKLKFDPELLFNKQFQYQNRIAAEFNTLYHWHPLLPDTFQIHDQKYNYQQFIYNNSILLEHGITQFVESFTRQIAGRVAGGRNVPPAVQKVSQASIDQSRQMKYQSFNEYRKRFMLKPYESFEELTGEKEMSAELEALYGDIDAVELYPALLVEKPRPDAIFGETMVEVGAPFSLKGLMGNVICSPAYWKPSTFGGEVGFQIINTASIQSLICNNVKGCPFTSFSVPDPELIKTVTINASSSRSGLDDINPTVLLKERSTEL
Method in brief: (§2)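 Kit-based cyclooxygenase inhibitor screen using human recombinant COX-2 or ovine COX-1, run per the manufacturer's procedure. Compound was tested at 1.95 and 31.25 µM. Absorbance was read at 405 nm. % inhibition was derived from %B/B0 on a standard curve.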

[6] = biological target: T1, Prostaglandin G/H synthase 2 (Homo sapiens); assay: Inhibition of human recombinant COX-2 at 31.25 uM by microplate reader analysis relative to control; method in brief: as §2
[7] = biological target: T2, Prostaglandin G/H synthase 1 (Ovis aries) (UniProt P05979); assay: Inhibition of ovine COX-1 at 1.95 uM by microplate reader analysis relative to control; method in brief: as §2
T2 sequence (whole entry): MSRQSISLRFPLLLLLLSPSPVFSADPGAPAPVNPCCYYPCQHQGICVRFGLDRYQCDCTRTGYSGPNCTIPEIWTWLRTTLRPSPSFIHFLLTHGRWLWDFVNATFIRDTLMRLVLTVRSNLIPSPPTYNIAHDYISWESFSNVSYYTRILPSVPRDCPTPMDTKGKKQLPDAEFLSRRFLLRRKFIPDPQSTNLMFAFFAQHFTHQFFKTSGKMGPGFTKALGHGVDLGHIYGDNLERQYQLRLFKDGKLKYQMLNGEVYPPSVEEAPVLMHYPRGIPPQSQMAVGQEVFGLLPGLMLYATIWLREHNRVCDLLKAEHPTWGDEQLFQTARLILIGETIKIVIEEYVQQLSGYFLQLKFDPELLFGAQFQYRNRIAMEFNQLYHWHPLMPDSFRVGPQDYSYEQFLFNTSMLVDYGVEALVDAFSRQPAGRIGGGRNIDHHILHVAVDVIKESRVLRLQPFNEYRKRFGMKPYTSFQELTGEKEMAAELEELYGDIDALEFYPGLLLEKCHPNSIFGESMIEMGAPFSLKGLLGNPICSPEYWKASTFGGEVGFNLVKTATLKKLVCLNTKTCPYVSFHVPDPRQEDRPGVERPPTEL

[8] = biological target: T2, Prostaglandin G/H synthase 1 (Ovis aries); assay: Inhibition of ovine COX-1 at 31.25 uM by microplate reader analysis relative to control; method in brief: as §2

Row | SMILES | inhibition (INH) [1] [%] | inhibition (INH) [3] [%] | also measured
1 | N#Cc1cc2c(-c3ccc([N+](=O)[O-])cc3)nn(-c3ccccc3)c(=O)c2[nH]c1=O | 78.5 | – | –
2 | COc1ccc2c(c1)c(CC(=O)O)c(C)n2C(=O)c1ccc(Cl)cc1 [INDOMETHACIN] | – | – | inhibition (INH) [2]: 98.2%
3 | O=C(O)c1cc2c(-c3ccc(Cl)cc3)n[nH]c(=O)c2[nH]c1=O | 75.2 | 65.9 | –
4 | N#Cc1cc2c(-c3ccc(Cl)cc3)nn(-c3ccccc3)c(=O)c2[nH]c1=O | 81.8 | 62.8 | IC50 at 72 h [4]: 249 µM; inhibition [5]: 20.2%; inhibition [6]: 40.3%; inhibition [7]: 22.1%; inhibition [8]: 30.6%
5 | N#Cc1cc2c(-c3ccc(Cl)cc3)n[nH]c(=O)c2[nH]c1=O | 50.4 | 49 | –
6 | O=C(O)c1cc2c(-c3ccc([N+](=O)[O-])cc3)n[nH]c(=O)c2[nH]c1=O | 56.2 | 63.2 | –
7 | CCOC(=O)c1cc2c(-c3ccc([N+](=O)[O-])cc3)n[nH]c(=O)c2[nH]c1=O | – | 64.2 | –
